# Measured values: ChEMBL document CHEMBL4373711, “Development of 3,5-Dinitrophenyl-Containing 1,2,4-Triazoles and Their Trifluoromethyl Analogues as Highly Efficient Antitubercular Agents Inhibiting Decaprenylphosphoryl-β-d-ribofuranose 2'-Oxidase” (J Med Chem, 2019)
# Active and inactive are the calls of the source. The rule behind the calls is not given here.
# How the values were obtained:
# Candida albicans = test: Antifungal activity against Candida albicans ATCC 24433 CCM 8320 at highest concentration measured after 24 to 48 hrs by alamar blue dye based broth microdilution assay; type: functional, organism-based
# Staphylococcus aureus [1] = test: Antibacterial activity against Staphylococcus aureus subsp. aureus ATCC 29213 CCM 4223 at highest concentration measured after 24 to 48 hrs by alamar blue dye based broth microdilution assay; type: functional, organism-based
# Enterococcus faecalis = test: Antibacterial activity against Enterococcus faecalis ATCC 29212 CCM 4224 at highest concentration measured after 24 to 48 hrs by alamar blue dye based broth microdilution assay; type: functional, organism-based
# A-431 = test: Cytotoxicity against human A431 cells assessed as reduction in cell viability after 48 hrs by CellTiter 96 aqueous one solution assay; type: cell-based; details: A-431, 48 h
# Escherichia coli = test: Antibacterial activity against Escherichia coli ATCC 25922 CCM 3954 at highest concentration measured after 24 to 48 hrs by alamar blue dye based broth microdilution assay; type: functional, organism-based
# Candida tropicalis = test: Antifungal activity against Candida tropicalis ATCC 750 CCM 8264 at highest concentration measured after 24 to 48 hrs by alamar blue dye based broth microdilution assay; type: functional, organism-based
# Mycobacterium avium [2] = test: Antimycobacterial activity against Mycobacterium avium CNCTC My 330/88 after 14 days; type: functional; details: CNCTC My 330/88, 336 h
# In short: (§1)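 M. avium was tested by microdilution in Šula's semisynthetic medium, with compounds dissolved in DMSO and serially diluted from 1000 down to 1. Inoculum was a 1.0 McFarland suspension diluted 10-5. Plates were incubated at 37 °C and read at 14 and 21 days. […] Isoniazid and rifampicin served as standards.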
# Klebsiella pneumoniae = test: Antibacterial activity against Klebsiella pneumoniae at highest concentration measured after 24 to 48 hrs by alamar blue dye based broth microdilution assay; type: functional, organism-based
# [3] = system: Mycobacterium tuberculosis; test: Antimycobacterial activity against XDR Mycobacterium tuberculosis Praha 131 after 14 days; type: functional; details: Praha 131, 336 h
# In short: (§2)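 M. tuberculosis strains (H37Rv and clinical MDR/XDR isolates) tested by microdilution in Šula's semisynthetic medium. Compounds were dissolved in DMSO and tested at 32 to 0.03 µM in twofold steps. Inoculum was a 1.0 McFarland suspension diluted 10-3. Plates were incubated at 37 °C and read at 14 and 21 days.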
# Aspergillus fumigatus = test: Antifungal activity against Aspergillus fumigatus ATCC 204305 at highest concentration measured after 24 to 48 hrs by alamar blue dye based broth microdilution assay; type: functional, organism-based
# [4] = Cytotoxicity against human HepG2 cells assessed as cell viability at 30 uM after 48 hrs by CellTiter 96 aqueous one solution assay relative to control; type: cell-based; details: read-out: Activity
# In short: (§3)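 HepG2 (DMEM, 10% FBS, 1 mM pyruvate) or A431 (DMEM, 10% FBS) seeded 10,000 cells/well, 24 h at 37 °C, 5% CO2, then 30 µM compound for 48 h. MTS reagent 60 min, absorbance 490 nm, background subtracted; 0.1% DMSO vehicle = 100%, 10% SDS = 0% viability.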
# [5] = Cytotoxicity against human A431 cells assessed as cell viability at 30 uM after 48 hrs by CellTiter 96 aqueous one solution assay relative to control; type: cell-based, A-431; details: read-out: Activity; in short: as §3
# Mycobacterium kansasii [6] = test: Antimycobacterial activity against Mycobacterium kansasii CNCTC My 235/80 after 14 days; type: functional; details: CNCTC My 235/80, 336 h
# In short: (§4)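 Microdilution in Šula's semisynthetic medium; compounds in DMSO at 32–0.03 µM. Inoculum from 1.0 McFarland suspension diluted 10-4. […] Isoniazid and rifampicin as reference drugs.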
# Mycobacterium kansasii [7] = test: Antimycobacterial activity against Mycobacterium kansasii CNCTC My 235/80 after 7 days; type: functional; details: CNCTC My 235/80, 168 h; in short: as §4
# Mycobacterium kansasii [8] = test: Antimycobacterial activity against Mycobacterium kansasii 6509/96 after 7 days; type: functional; details: 6509/96, 168 h; in short: as §4
# Pichia kudriavzevii = test: Antifungal activity against Candida krusei ATCC 6258 CCM8271 at highest concentration measured after 24 to 48 hrs by alamar blue dye based broth microdilution assay; type: functional, organism-based
# [9] = system: Trichophyton interdigitale; test: Antifungal activity against Trichophyton interdigitale ATCC 9533 CCM 8377 at highest concentration measured after 72 to 120 hrs by alamar blue dye based broth microdilution assay; type: functional
# Staphylococcus aureus [10] = test: Antibacterial activity against methicillin-resistant Staphylococcus aureus subsp. aureus ATCC 43300 CCM 4750 at highest concentration measured after 24 to 48 hrs by alamar blue dye based broth microdilution assay; type: functional, organism-based
# Mycobacterium avium [11] = test: Antimycobacterial activity against Mycobacterium avium CNCTC My 330/88 after 21 days; type: functional; details: CNCTC My 330/88, 504 h; in short: as §1
# [12] = system: Mycobacterium tuberculosis; test: Antimycobacterial activity against XDR Mycobacterium tuberculosis Praha 131 after 21 days; type: functional; details: Praha 131, 504 h; in short: as §2
# [13] = system: Staphylococcus epidermidis; test: Antibacterial activity against Staphylococcus epidermidis at highest concentration measured after 24 to 48 hrs by alamar blue dye based broth microdilution assay; type: functional, organism-based
# Mycobacterium kansasii [14] = test: Antimycobacterial activity against Mycobacterium kansasii 6509/96 after 21 days; type: functional; details: 6509/96, 504 h; in short: as §4
# Candida parapsilosis = test: Antifungal activity against Candida parapsilosis ATCC 22019 CCM 8260 at highest concentration measured after 24 to 48 hrs by alamar blue dye based broth microdilution assay; type: functional, organism-based
# HepG2 = test: Cytotoxicity against human HepG2 cells assessed as reduction in cell viability after 48 hrs by CellTiter 96 aqueous one solution assay; type: cell-based; details: HepG2, 48 h
# Serratia marcescens = test: Antibacterial activity against Serratia marcescens at highest concentration measured after 24 to 48 hrs by alamar blue dye based broth microdilution assay; type: functional, organism-based
# Mycobacterium kansasii [15] = test: Antimycobacterial activity against Mycobacterium kansasii CNCTC My 235/80 after 21 days; type: functional; details: CNCTC My 235/80, 504 h; in short: as §4
# Pseudomonas aeruginosa = test: Antibacterial activity against Pseudomonas aeruginosa ATCC 27853 CCM 3955 at highest concentration measured after 24 to 48 hrs by alamar blue dye based broth microdilution assay; type: functional, organism-based
# Lichtheimia corymbifera = test: Antifungal activity against Lichtheimia corymbifera CCM 8077 at highest concentration measured after 24 to 48 hrs by alamar blue dye based broth microdilution assay; type: functional, organism-based
# Mycobacterium kansasii [16] = test: Antimycobacterial activity against Mycobacterium kansasii 6509/96 after 14 days; type: functional; details: 6509/96, 336 h; in short: as §4
# [17] = system: Mycobacterium tuberculosis; test: Antimycobacterial activity against Mycobacterium tuberculosis H37Rv CNCTC My 331/88 after 21 days; type: functional; details: H37Rv CNCTC My 331/88, 504 h; in short: as §2
# Aspergillus flavus = test: Antifungal activity against Aspergillus flavus CCM 8363 at highest concentration measured after 24 to 48 hrs by alamar blue dye based broth microdilution assay; type: functional, organism-based
# [18] = system: Mycobacterium tuberculosis; test: Antimycobacterial activity against Mycobacterium tuberculosis H37Rv CNCTC My 331/88 after 14 days; type: functional; details: H37Rv CNCTC My 331/88, 336 h; in short: as §2
Structure (SMILES),Activity (Candida albicans),Activity (Staphylococcus aureus [1]),Activity (Enterococcus faecalis),IC50 (A-431),Activity (Escherichia coli),MIC99 (Mycobacterium avium [2]),MIC99 [3],"viability at 48 h, 30 µM [4]","viability at 48 h, 30 µM [5]",MIC99 (Mycobacterium kansasii [6]),MIC99 (Mycobacterium kansasii [7]),MIC99 (Mycobacterium kansasii [8]),MIC99 (Mycobacterium avium [11]),MIC99 [12],MIC99 (Mycobacterium kansasii [14]),IC50 (HepG2),MIC99 (Mycobacterium kansasii [15]),MIC99 (Mycobacterium kansasii [16]),MIC99 [17],MIC99 [18],further results
O=[N+]([O-])c1cc(CSc2nnc(-c3ccccc3)n2Cc2ccccc2)cc([N+](=O)[O-])c1,inactive,inactive,inactive,> 30 µM,inactive,> 1000 µM,2 µM,107%,69%,4 µM,2 µM,2 µM,> 1000 µM,4 µM,8 µM,> 30 µM,8 µM,8 µM,4 µM,4 µM,Activity (Candida tropicalis): inactive; Activity (Klebsiella pneumoniae): inactive; Activity (Aspergillus fumigatus): inactive; Activity (Pichia kudriavzevii): inactive; Activity [9]: inactive; Activity (Staphylococcus aureus [10]): inactive; Activity [13]: inactive; Activity (Candida parapsilosis): inactive; Activity (Serratia marcescens): inactive; Activity (Pseudomonas aeruginosa): inactive; Activity (Lichtheimia corymbifera): inactive; Activity (Aspergillus flavus): inactive
O=[N+]([O-])c1cc(CSc2nnc(-c3ccc(Br)cc3)n2Cc2ccccc2)cc([N+](=O)[O-])c1,inactive,inactive,inactive,> 30 µM,inactive,250 µM,4 µM,173%,93%,2 µM,1 µM,2 µM,250 µM,4 µM,4 µM,> 30 µM,4 µM,4 µM,4 µM,2 µM,Activity (Candida tropicalis): inactive; Activity (Klebsiella pneumoniae): inactive; Activity (Aspergillus fumigatus): inactive; Activity (Pichia kudriavzevii): inactive; Activity [9]: inactive; Activity (Staphylococcus aureus [10]): inactive; Activity [13]: inactive; Activity (Candida parapsilosis): inactive; Activity (Serratia marcescens): inactive; Activity (Pseudomonas aeruginosa): inactive; Activity (Lichtheimia corymbifera): inactive; Activity (Aspergillus flavus): inactive
O=[N+]([O-])c1cc(-c2nnc(SCc3ccc(Br)cc3)n2Cc2ccccc2)cc([N+](=O)[O-])c1,inactive,inactive,inactive,> 30 µM,inactive,62 µM,0.125 µM,104%,110%,0.25 µM,0.125 µM,0.125 µM,62 µM,0.25 µM,0.25 µM,> 30 µM,0.25 µM,0.125 µM,0.25 µM,0.125 µM,Activity (Candida tropicalis): inactive; Activity (Klebsiella pneumoniae): inactive; Activity (Aspergillus fumigatus): inactive; Activity (Pichia kudriavzevii): inactive; Activity [9]: inactive; Activity (Staphylococcus aureus [10]): inactive; Activity [13]: inactive; Activity (Candida parapsilosis): inactive; Activity (Serratia marcescens): inactive; Activity (Pseudomonas aeruginosa): inactive; Activity (Lichtheimia corymbifera): inactive; Activity (Aspergillus flavus): inactive
O=[N+]([O-])c1cc(CSc2nnc(C3CCCCC3)n2Cc2ccccc2)cc(C(F)(F)F)c1,–,–,–,> 30 µM,–,250 µM,16 µM,79%,67%,16 µM,16 µM,16 µM,250 µM,16 µM,32 µM,> 30 µM,16 µM,16 µM,16 µM,16 µM,–
CO[C@H]1/C=C/O[C@@]2(C)Oc3c(C)c(O)c4c(O)c(c(/C=N/N5CCN(C)CC5)c(O)c4c3C2=O)NC(=O)/C(C)=C\C=C\[C@H](C)[C@H](O)[C@@H](C)[C@@H](O)[C@@H](C)[C@H](OC(C)=O)[C@@H]1C [RIFAMPIN],–,–,–,–,–,32 µM,> 8 µM,–,–,0.25 µM,0.125 µM,0.125 µM,62 µM,–,0.25 µM,–,0.25 µM,0.25 µM,0.25 µM,0.25 µM,–
